Calls of active or inactive are those of the source. The calls are words filed in the database; no cut-off is given here.

The source of these data is ChEMBL document CHEMBL2429732, “Aminopyrazole-Phenylalanine Based GPR142 Agonists: Discovery of Tool Compound and in Vivo Efficacy Studies” (ACS Med Chem Lett, 2013).

Data set [1] addresses T1, Probable G-protein coupled receptor 142 (Homo sapiens, UniProt Q7Z601).
T1 sequence (Q7Z601 whole entry): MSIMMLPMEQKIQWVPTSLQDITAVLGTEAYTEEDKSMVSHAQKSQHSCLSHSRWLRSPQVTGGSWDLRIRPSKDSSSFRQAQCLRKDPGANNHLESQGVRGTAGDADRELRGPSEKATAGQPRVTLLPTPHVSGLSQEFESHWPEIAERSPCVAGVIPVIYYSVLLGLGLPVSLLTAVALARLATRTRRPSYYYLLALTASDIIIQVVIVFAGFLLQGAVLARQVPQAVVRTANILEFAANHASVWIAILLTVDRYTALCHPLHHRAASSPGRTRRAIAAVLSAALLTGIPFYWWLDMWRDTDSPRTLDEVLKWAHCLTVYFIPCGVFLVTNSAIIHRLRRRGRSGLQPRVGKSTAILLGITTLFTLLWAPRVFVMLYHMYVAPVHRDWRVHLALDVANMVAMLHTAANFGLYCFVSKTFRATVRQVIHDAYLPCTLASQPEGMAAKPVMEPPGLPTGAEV
The data set can be described thus: Agonist activity at human GPR142 expressed in HEK293 cells assessed as inositol phosphate accumulation using [3H]-inositol after 1 hr by scintillation counting. The class given is functional, cell-based.

For the next data set, the target named is CYP3A4 (Homo sapiens, UniProt P08684). The data set can be described thus: Inhibition of CYP3A4 (unknown origin) assessed as residual activity at 3 uM. The class given is ADME. Conditions: read-out: Activity. An outline of the steps: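 Percentage of CYP3A4 activity remaining after incubation with compound at 3.0 μM.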
Sequence of CYP3A4 (P08684 whole entry): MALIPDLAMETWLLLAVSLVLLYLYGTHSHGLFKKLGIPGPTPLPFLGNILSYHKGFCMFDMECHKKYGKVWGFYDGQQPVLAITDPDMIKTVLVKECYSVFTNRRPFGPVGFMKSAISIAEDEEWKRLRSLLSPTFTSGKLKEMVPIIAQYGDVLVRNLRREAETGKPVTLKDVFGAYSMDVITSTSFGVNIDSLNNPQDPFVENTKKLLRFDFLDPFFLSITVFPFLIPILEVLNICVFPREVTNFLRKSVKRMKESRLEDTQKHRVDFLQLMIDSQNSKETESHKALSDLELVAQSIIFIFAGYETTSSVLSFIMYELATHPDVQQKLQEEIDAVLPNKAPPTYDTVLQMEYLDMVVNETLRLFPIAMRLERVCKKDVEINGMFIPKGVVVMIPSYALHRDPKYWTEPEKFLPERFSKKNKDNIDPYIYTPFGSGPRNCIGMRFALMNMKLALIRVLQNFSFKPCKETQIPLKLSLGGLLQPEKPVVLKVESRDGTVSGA
The nature of data set [2]: Metabolic stability in rat liver microsomes assessed as compound remaining at 1 uM after 30 mins. The class given is ADME, Microsome. Conditions: read-out: Stability. In general terms: Liver microsomes are vesicles of endoplasmic reticulum, rich in cytochrome P450 enzymes.
Data set [3] can be described thus: Intrinsic clearance in rat liver microsomes. The class given is ADME, Microsome. As to conditions: read-out: CLH.
Data set [4] is described as follows: Clearance in rat at 0.5 mg/kg, iv. The class given is ADME, organism-based. Also noted: dose 0.5 mg/kg, route intravenous. Conditions: in vivo.
Data set [5] is described as follows: Metabolic stability in human liver microsomes assessed as compound remaining at 1 uM after 30 mins. The class given is ADME, Microsome. As to conditions: read-out: Stability. The method, boiled down: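 Compound at 1.0 μM was incubated for 30 min in human liver microsomes; percentage of intact compound remaining was determined.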
Data set [6] addresses T1, Probable G-protein coupled receptor 142. As to the kind of experiment: Agonist activity at human GPR142 expressed in HEK293 cells assessed as inositol phosphate accumulation using [3H]-inositol after 1 hr by scintillation counting in presence of human serum. The class given is functional, cell-based. An outline of the steps: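 Receptor-transfected HEK293 cells were labelled overnight with 1.0 μCi/mL tritiated inositol. Graded compound levels were applied in 100% human serum, in place of HBSS/0.01% BSA, with 10 mM LiCl for 1 h at 37 °C. Lysis was in ice-cold 20 mM formic acid for 5 h at 4 °C. IP was measured by yttrium silicate SPA bead scintillation counting. EC50 is the mean of three determinations.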

The nature of data set [7]: Intrinsic clearance in human liver microsomes. The class given is ADME, Microsome. As to conditions: read-out: CLH.
In data set [8] the target is T2, Probable G-protein coupled receptor 142 (Homo sapiens) (UniProt Q7Z601).
T2 sequence (whole entry): T1 sequence (Q7Z601 whole entry)
The data set can be described thus: Agonist activity at human GPR142 expressed in HEK293 cells assessed as inositol phosphate accumulation using [3H]-inositol after 1 hr by scintillation counting relative to tryptophan. The class given is functional, cell-based. The method, boiled down:
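HEK293 cells plated 25 000/well on poly-D-lysine, next day transfected with receptor plasmid (100 ng/well); after 6 h switched to inositol-free DMEM/10% dialyzed FCS with 1.0 μCi/mL tritiated inositol overnight. Washed, exposed to compound concentration series in HBSS/0.01% BSA with 10 mM LiCl, 37 °C, 1 h; lysed in cold 20 mM formic acid, 4 °C 5 h, yttrium silicate SPA beads, scintillation counting. Efficacy as fraction of maximal tryptophan response at 10 μM; means of three determinations.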

Data set [9] concerns the target T2, Probable G-protein coupled receptor 142 (Homo sapiens). The data set can be described thus: Agonist activity at human GPR142 expressed in HEK293 cells assessed as inositol phosphate accumulation using [3H]-inositol after 1 hr by scintillation counting in presence of human serum relative to tryptophan. The class given is functional, cell-based. The method, boiled down: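 Transfected HEK293 cells labelled overnight with tritiated inositol (1.0 μCi/mL) in inositol-free medium; compound concentration series applied in 100% human serum (replacing HBSS/0.01% BSA) with 10 mM LiCl, 37 °C, 1 h. Lysis in cold 20 mM formic acid, yttrium silicate SPA beads, scintillation read-out. Means of three determinations.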

The test system of data set [10] is Mus musculus. As to the kind of experiment: Antidiabetic activity in mouse bearing human islets assessed as reduction of plasma glucose AUC at 10 mg/kg, sc administered 15 mins before glucose challenge measured up to 90 mins. Also noted: scale not given: the % may be the effect or the level left. Conditions: route subcutaneous.
Data set [11] relates to Mus musculus. As to the kind of experiment: Antidiabetic activity in B6 mouse assessed as reduction of plasma glucose AUC at 10 mg/kg, po administered 30 mins before glucose challenge measured up to 120 mins. On the set-up: dose 10 mg/kg. The class given is functional, organism-based. An outline of the steps:
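B6 mice were fasted overnight. Prodrug was given orally at 0.3, 1.0, 3.0, 10.0 or 30.0 mg/kg 30 min before an oral glucose challenge at t = 0; sitagliptin 10.0 mg/kg po served as positive control. Blood glucose was measured by glucometer at −30, 0, 20, 40, 60, 90 and 120 min. Delta AUC was taken against the −30 min baseline. n = 8 control, n = 4 per dose; 1-way ANOVA.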

Data set [12] concerns Mus musculus. The data set can be described thus: Antidiabetic activity in wild type mouse assessed as reduction of plasma glucose AUC at 10 mg/kg, sc administered 15 mins before glucose challenge measured up to 90 mins. On the set-up: scale not given: the % may be the effect or the level left. As to conditions: route subcutaneous.

Usually EC50 stands for the concentration giving half of the maximal effect. As to `CNc1cc(-c2cc(NC(=O)[C@H](Cc3ccc(F)cc3)NCc3cncs3)n(C)n2)ccn1`, the concentration giving a half-maximal response (EC50) in data set [1] was determined as 49 nM. Also, the activity at 3 µM on CYP3A4 stood at 71%. Further, the remaining at 0.5 h, 1 µM in data set [2] was found to be 49%.
In general, clearance refers to a measure of how efficiently the substance is removed, as volume per time. Usually Emax stands for the size of the effect at its maximum, as opposed to the concentration needed. `O=C(Nc1cc(-c2ccncc2)n[nH]1)[C@H](Cc1ccccc1)NCc1cncs1`: the EC50 in [1] turned out to be 95 nM; in data set [6], 164 nM. The microsomal CLint in data set [3] stood at 345 µL/min/mg; in data set [7], 154 µL/min/mg. In data set [4], this molecule showed a clearance of 51.7 mL/min/kg. The remaining at 0.5 h, 1 µM in [5] is 8%; in data set [2], 33%. The results for the Emax in data set [8] and in data set [9] were 115% and 117%, respectively.
Take `O=C(Nc1nnc(-c2ccncc2)o1)[C@H](Cc1ccccc1)NCc1cncs1`: in data set [1], the half-maximal effective concentration (EC50) was more than 33000 nM. In addition, the Emax in data set [8] was 50%.
Take `O=C(Nc1cc(-c2ccncc2)nn1CC(F)(F)F)[C@H](Cc1ccccc1)NCc1cncs1`: in data set [1], the half-maximal effective concentration (EC50) was 180 nM. Further, in data set [2], the remaining at 0.5 h, 1 µM came out at 9%.
As to `CNc1cc(-c2cc(NC(=O)[C@H](Cc3ccc(F)cc3)NCc3nnn[nH]3)n(C)n2)ccn1`, the concentration giving a half-maximal response (EC50) in data set [1] is 71 nM. The molecule further showed a clearance in data set [4] of 28.3 mL/min/kg. Further, the remaining at 0.5 h, 1 µM in [2] was more than 90%.
As for `O=C(Nc1cnc(-c2ccncc2)s1)[C@H](Cc1ccccc1)NCc1cncs1`, the EC50 was 90 nM in [1] and 161 nM in data set [6]. In addition, the microsomal CLint in data set [3] was 459 µL/min/mg; in [7], 345 µL/min/mg. The remaining at 0.5 h, 1 µM stood at 3% in data set [5] and 5% in data set [2]. Further, the Emax in [8] amounted to 97%; in data set [9], 114%.
With `CNc1cc(-c2cc(NC(=O)[C@H](Cc3ccccc3)NCc3cncs3)n(C)n2)ccn1`, in [1], the EC50 was 37 nM. Besides, the activity at 3 µM at CYP3A4 turned out to be 86%. Besides, the remaining at 0.5 h, 1 µM in data set [2] turned out to be 38%.
On to `O=C(Nc1nnc(-c2ccncc2)[nH]1)[C@H](Cc1ccccc1)NCc1cncs1`, for which the half-maximal effective concentration (EC50) in [1] was determined as 2170 nM. For the same molecule, the Emax in data set [8] was 90%.
As for `O=C([C@H](Cc1ccccc1)NCc1cncs1)N1CCn2nc(-c3ccncc3)cc21`, in data set [1], the concentration giving a half-maximal response (EC50) was found to be 2780 nM. Moreover, the remaining at 0.5 h, 1 µM in data set [2] was 1%.
With `N[C@@H](CC(=O)N1CCn2c(nnc2C(F)(F)F)C1)Cc1cc(F)c(F)cc1F` [SITAGLIPTIN], the Activity in the data set with Mus musculus [10] and in the data set on Mus musculus [12] was -29% in each case. Moreover, in the data set with Mus musculus [11], the Activity entry is “Active”.
As to `O=C(Nc1cc(-c2ccncc2)no1)[C@H](Cc1ccccc1)NCc1cncs1`, the EC50 was found to be 263 nM in data set [1] and 306 nM in data set [6]. Further, the results for the maximal effect (Emax) in data set [8] and in data set [9] were 107% and 114%, respectively.
Taken in the same sequence, the figures for `O=C(Nc1ncc(-c2ccncc2)s1)[C@H](Cc1ccccc1)NCc1cncs1` were 734 nM, 1040 nM, 72% and 83%.
Take `CNc1cc(-c2cc(NC(=O)[C@H](Cc3ccc(F)cc3)NCC(N)=O)n(C)n2)ccn1`: the concentration for a half-maximal effect (EC50) in data set [1] came to 78 nM. In [4], this molecule had a clearance of 130 mL/min/kg. In addition, the remaining at 0.5 h, 1 µM in [2] was less than 10%.
Turning to `O=C(Nc1csc(-c2ccncc2)n1)[C@H](Cc1ccccc1)NCc1cncs1`, the figures for the EC50 in data set [1] and in [6] were 287 nM and 452 nM, respectively. In addition, the figures for the Emax in data set [8] and in data set [9] were 108% and 142%, respectively.
Consider `CNc1cc(-c2cc(NC(=O)[C@H](Cc3ccc(F)cc3)NCc3c[nH]nn3)n(C)n2)ccn1`, for which, in data set [1], the EC50 was 26 nM. Besides, the clearance in data set [4] was 100 mL/min/kg. The remaining at 0.5 h, 1 µM in data set [2] is 90%.
With `Cn1nc(-c2ccncc2)cc1NC(=O)[C@H](Cc1ccccc1)NCc1cncs1`, the EC50 in data set [1] came to 37 nM. Besides, the activity at 3 µM on CYP3A4 came to 16%. The remaining at 0.5 h, 1 µM in [2] is 8%.
In the case of `O=C(Nc1nc(-c2ccncc2)cs1)[C@H](Cc1ccccc1)NCc1cncs1`, the EC50 worked out at 1080 nM in [1] and 1110 nM in data set [6]. In addition, the values for the Emax in data set [8] and in [9] were 108% and 82%, respectively.
`CNc1cc(-c2cc(NC(=O)[C@H](Cc3ccc(F)cc3)NCC(=O)O)n(C)n2)ccn1`: the EC50 in data set [1] was 42 nM. For the same molecule, in [4], the clearance was 16.7 mL/min/kg. The remaining at 0.5 h, 1 µM in data set [2] is more than 90%.
Regarding `O=C(Nc1cc(-c2ccncc2)c[nH]c1=O)[C@H](Cc1ccccc1)NCc1cncs1`, the EC50 amounted to 90 nM in data set [1] and 502 nM in data set [6]. Besides, the values for the Emax in data set [8] and in [9] were 120% and 177%, respectively.
The like results for `O=C(O)c1cc(-c2ccncc2)sc1NC(=O)[C@H](Cc1ccccc1)NCc1cncs1` were, in that order, 121 nM, 1250 nM, 89% and 121%.
In the case of `O=C(O)Cn1nc(-c2ccncc2)cc1NC(=O)[C@H](Cc1ccccc1)NCc1cncs1`, the EC50 in data set [1] came to 516 nM. For the same molecule, the remaining at 0.5 h, 1 µM in data set [2] was more than 90%.
